Screening results from PubChem.
This is a sample that favours compounds with a hit; in the whole collection about 2.3% have one here.
NR2E3 ag-1: agonists of human NR2E3 nuclear receptor | actives 0.35% (n = 360,000) | Q9Y5X4 | CHO-S Gal4-NCOR/VP16-NR2E3 two-hybrid, luciferase | inhibition of corepressor binding, % at 3.98 µM | AID 602229;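 active = inhibition above the mean of all tested compounds plus 3 SD, cut at about 70% in these data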;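 also: 0% = DMSO with NR2E3 transfected cells and 100% = cells lacking NR2E3 construct; higher means lower luciferase signal from less NR2E3 corepressor binding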
Target sequence (Q9Y5X4 whole entry, looked up, the tested form may be a part): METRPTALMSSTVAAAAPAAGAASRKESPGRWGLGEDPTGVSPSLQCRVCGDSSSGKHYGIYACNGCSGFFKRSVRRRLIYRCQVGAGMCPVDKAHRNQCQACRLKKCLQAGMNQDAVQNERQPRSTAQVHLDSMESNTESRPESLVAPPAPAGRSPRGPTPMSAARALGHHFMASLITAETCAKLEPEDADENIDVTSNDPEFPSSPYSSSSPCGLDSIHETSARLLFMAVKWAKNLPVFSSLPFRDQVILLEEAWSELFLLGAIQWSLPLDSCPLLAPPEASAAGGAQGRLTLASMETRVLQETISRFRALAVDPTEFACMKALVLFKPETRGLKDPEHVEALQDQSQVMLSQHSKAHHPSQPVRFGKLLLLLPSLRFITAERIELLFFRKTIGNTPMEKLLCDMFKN
COUP-TFII inh: blocks human COUP-TFII nuclear receptor; AID 686940; actives 0.7% (n = 370,000); HEK293T NGFI-A luciferase reporter, luminescence; P24468; inhibition, % at 8.6 µM;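 active = inhibition above a per-plate cutoff, mean inhibition of test wells between control levels plus 3 SD, cut at about 38% in these data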;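 also: cells cotransfected with COUP-TFII expression vector driving the NGFI-A reporter; 0% = median of COUP-TF2 test wells and 100% = reporter-only cells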
NR2E3 ag-2: activates human photoreceptor nuclear receptor NR2E3; actives 0.12% (n = 320,000); GST-NR2E3/biotin-RetCOR TR-FRET, 1536-well; inhibition of corepressor binding, % at 4.78 µM;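 active = percent inhibition above the cutoff of mean plus 3 SD of all tested compounds, set per screening campaign, cut at about 20% in these data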;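 also: 0% = DMSO wells and 100% = biotin wells as full block of FRET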
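Material – GST-tagged NR2E3 plus biotinylated RetCOR corepressor · Quantity – NR2E3 fusion 1.35 nM · Times – 5 h incubation at 4 °C · Medium – pH 7.5 Tris-based buffer · Technique – TR-FRET, Eu(K)-anti-GST donor, streptavidin-D2 acceptor, ex 340, em 617/671 nm · Benchmarks – high control biotin, low control 0.6% DMSO · Format – 1536-well plates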
GalR3 antag: antagonists of human GalR3; inhibition, % at 3 µM; actives 0.44% (n = 360,000); O60755; HEK293 GalR3-CNG cAMP membrane potential fluorescence; galR3 body fused to GalR1 C-terminus;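 active = inhibition above the screen-wide average plus 3 SD, cut at about 13% in these data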;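 also: forskolin and galanin both at EC90 stimulate the cells; cAMP rise reported by CNG channel membrane potential dye signal; 0% = forskolin plus galanin with DMSO and 100% = forskolin alone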
CHT block: inhibitors of human choline transporter CHT. actives 0.86% (n = 310,000). CHT-expressing cells, membrane potential dye, choline response; hits give low values. B-score at 10 µM. Q9GZV3;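 active = B-score over 3 SD under the library average, and starting fluorescence ratio not unusually high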;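 also: choline stimulus applied at its EC90 after an EC20 pre-addition; B-score computed on integrated fluorescence ratio after choline addition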
CHT PAM: allosteric activators of human choline transporter CHT | Q9GZV3 | CHT-expressing cells, membrane potential dye, choline EC20; hits give high values; LV-AA mutant CHT in HEK293 cells | B-score at 10 µM | actives 0.49% (n = 310,000);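 active = initial fluorescence not abnormally high and integrated response B-score, plate-corrected, over 3 SD above library mean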
VP16 Luc counter: counter-screen for COUP-TFII antagonists: inhibitors of VP16 | shares compounds with COUP-TFII inh | HEK293 Gal4-VP16 luciferase reporter, luminescence | inhibition, % at 8.5 µM | actives 25% (n = 2,500); in the data active = inhibition above about 13%
NR2F2 inh conf: COUP-TFII (NR2F2) inhibition, confirmation assay; AID 687008; actives 45% (n = 2,500); inhibition, % at 8.5 µM; HEK293 NGFI-A luciferase reporter, luminescence; shares compounds with COUP-TFII inh;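 active = mean inhibition over three repeats above a set limit taken from the earlier primary screen, cut at about 38% in these data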;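 also: 100% = cells given the luciferase reporter alone without the COUP-TF2 vector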
* = called active by the depositor; i = inactive; . = not tested or not shown.

SMILES	NR2E3 ag-1	COUP-TFII inh	NR2E3 ag-2	GalR3 antag	CHT block	CHT PAM	VP16 Luc counter	NR2F2 inh conf
COc1ccc(NC(=O)COc2ccccc2Cc2ccccc2)cc1S(N)(=O)=O	12	44*	3	-8	i	i	-3	13
Cc1cccc(Nc2ncnc3ccc(Br)cc23)c1	-10	45*	7	-2	i	i	-8	16
Cc1ccc(S(=O)(=O)/N=C2/NC(=O)/C(=C\c3ccccc3)S2)cc1	30	-11	.	-5	.	.	.	.
C=CCOC/C=C/C#CCN(Cc1ccc(OC)cc1OC)C(=O)Nc1ccccc1	.	-17	.	.	.	.	.	.
O=Cc1s/c(=N\S(=O)(=O)c2ccccc2)n(CCCCl)c1Cl	-12	60*	.	-6	.	.	62*	46*
CC(=O)c1ccc(S(=O)(=O)N2CCN(CCOc3ccc(Br)cc3)CC2)cc1	29	63*	-2	-6	.	.	9	50*
O=C(c1cccs1)C1CCN(c2ncnc3sccc23)CC1	.	76*	.	.	.	.	12	69*
COC(=O)C1CN(C2CC2)CCS(=O)(=O)N1Cc1cn(Cc2ccc(Cl)cc2)nn1 (stereo not given)	.	2	.	.	.	.	.	.
O=C(c1ccc2c3c(cccc13)CC2)C1CCCN(Cc2ccncc2)C1 (stereo not given)	28	53*	0	0	i	i	19*	30
Oc1c(Cl)cc(Cl)cc1/C=N/Nc1ncc(Br)cn1	4	-22	5	-10	i	i	.	.
COC(=O)[C@]12C[C@H](CC(=O)NCCCN3CCCC3=O)C(=O)N(CCc3ccc(OC)c(OC)c3)C1=C[C@H](C1CCCC1)O[C@@H]2C	.	-11	.	.	.	.	.	.
CCn1c(=O)c(C(=O)NNS(=O)(=O)c2ccc(NC(=O)OC)cc2)c(O)c2ccccc21	-8	-23	0	-6	i	i	.	.
Cc1nc2ccccc2nc1OCC(=O)NCc1ccc2c(c1)OCO2	8	5	0	1	i	i	.	.
Cc1ccc(NCC(=O)Nc2cccc(F)c2)cc1S(=O)(=O)N1CCCCCC1	-31	46*	1	-3	i	i	-4	7
CCOc1cc(/C=N/Nc2nnc(C)n2N)ccc1O	-14	49*	-1	-7	i	i	5	9
N#Cc1c(N2C(=O)Nc3ccccc3N2O)sc2c1CCCC2	-27	19	5	-3	i	i	.	.
O=C1c2ccccc2S(=O)(=O)N1Cc1nnc(-c2ccccc2Br)o1	-28	2	.	-1	.	.	.	.
CN1C2=N[C@H](c3cccc(C(F)(F)F)c3)CC(=O)N2/C(=C\c2ccccc2)[C@H]1c1ccccc1	.	6	.	.	.	.	.	.
CC(C)(C)NC(=O)COc1ccc(CNc2ncn[nH]2)cc1	-5	2	-2	1	i	i	.	.
COc1ccc(-c2nc(N3CCCCCC3)sc2C(=O)c2ccccc2)cc1	-8	58*	4	-2	i	i	-11	-2
CC[n+]1c(/C=C/Nc2ccccc2)oc2ccc(OC)cc21	-26	-19	1	-5	i	i	.	.
CCOC(=O)c1c(NC(=S)Nc2ccccc2)sc2c1CCN(CCc1ccccc1)C2	.	.	-1	.	i	i	.	.
Nn1cnnc1SCC(=O)Nc1ccc(C2CCCCC2)cc1	-46	-8	5	-1	i	i	.	.
Cc1c(CCC(=O)N2CCC(C(=O)O)(c3ccccc3)CC2)c(=O)oc2cc3oc4c(c3cc12)CCCC4	-24	53*	0	-4	i	i	37*	35
Cn1c(=O)cc(OCCCC(=O)Nc2cc(-c3cn[nH]c3)ccn2)c2ccccc21	.	55*	.	.	.	.	35*	36
SMILES	NR2E3 ag-1	COUP-TFII inh	NR2E3 ag-2	GalR3 antag	CHT block	CHT PAM	VP16 Luc counter	NR2F2 inh conf
COc1cc(C(Nc2ccc(S(=O)(=O)N3CCC(C)CC3)cc2)C(=O)NCC2CCCO2)cc(OC)c1OC (stereo not given)	24	-8	1	-3	i	i	.	.
CC(=O)c1cn(CCOc2ccc(F)cc2)c2ccccc12	26	47*	2	-9	i	i	-13	11
COc1ccc(-c2csc(NC(=O)C3CCN(C(=O)c4ccc(F)cc4)CC3)n2)cc1OC	29	55*	-1	-3	i	i	8	21
COC(=O)C1CN(Cc2ccccc2)CCS(=O)(=O)N1Cc1ccc(C)cc1 (stereo not given)	.	5	.	.	.	.	.	.
CC(C)n1nnnc1C1(C)CCSCC(=O)N1Cc1cccc(C(F)(F)F)c1 (stereo not given)	.	2	.	.	.	.	.	.
CCc1ccc(C(=O)OCC(=O)c2c(N)n(CC(C)C)c(=O)n(C)c2=O)cc1	23	47*	-6	-11	i	i	7	19
COC(=O)c1ccccc1NS(C)(=O)=O	11	103*	1	-9	.	.	-3	-6
COc1ccc(CCNC(=S)c2ccccc2)cc1OC	-21	38*	3	-7	i	i	5	22
O=S(=O)(c1ccc(F)cc1)N1CCC(c2nc3ccccc3o2)CC1	.	27	.	.	.	.	.	.
c1ccc(CN2CCN(c3ncnc4sccc34)CC2)cc1	.	71*	.	.	.	.	0	50*
CCCC(=O)N1CCCC(c2cc(C(=O)Nc3ccccc3)no2)C1 (stereo not given)	35	44*	.	-5	.	.	-67	34
c1ccc(CCc2nn3c(-c4ccncc4)nnc3s2)cc1	-45	51*	4	-1	i	i	1	19
Cc1noc(C)c1CSCC(=O)N1CCN(c2ccc([N+](=O)[O-])cc2)CC1	34	38*	5	-5	i	i	2	26
O=C(NCc1ccco1)C1CCCN(S(=O)(=O)c2ccc(F)cc2)C1 (stereo not given)	.	6	.	.	.	.	.	.
C=CCn1c(SCc2ccc(C(=O)Nc3nccs3)cc2)nnc1-c1ccc(C)c(Cl)c1	-44	40*	-1	-5	i	i	-12	21
C[C@@H]1C[C@@H]2O[C@H]2CCCCC(=O)Cc2cc(O)cc(O)c2C(=O)O1	.	63*	.	.	.	.	59*	65*
COc1ccc(-c2noc(CSc3nc4sc(C)c(C)c4c(=O)n3-c3ccccc3)n2)cc1OC	2	17	1	-9	i	i	.	.
